Measurements from ChEMBL document CHEMBL1139691, “Microwave-assisted synthesis of thieno[2,3-c]pyridine derivatives as a new series of allosteric enhancers at the adenosine A(1) receptor” (Bioorg Med Chem Lett, 2006).
Calls of active or inactive are those of the source. The calls are words filed in the database; no cut-off is given here.

Key:
[1] = target: T1, Adenosine receptor A1 (Homo sapiens) (UniProt P30542); assay: Activity at human recombinant adenosine A1 receptor expressed in CHO cells assessed as inhibition of forskolin-stimulated cAMP accumulation in presence of CPA at 1 uM relative to control; assay type: functional, cell-based; design: scale not given: the % may be the effect or the level left
T1 sequence (whole entry): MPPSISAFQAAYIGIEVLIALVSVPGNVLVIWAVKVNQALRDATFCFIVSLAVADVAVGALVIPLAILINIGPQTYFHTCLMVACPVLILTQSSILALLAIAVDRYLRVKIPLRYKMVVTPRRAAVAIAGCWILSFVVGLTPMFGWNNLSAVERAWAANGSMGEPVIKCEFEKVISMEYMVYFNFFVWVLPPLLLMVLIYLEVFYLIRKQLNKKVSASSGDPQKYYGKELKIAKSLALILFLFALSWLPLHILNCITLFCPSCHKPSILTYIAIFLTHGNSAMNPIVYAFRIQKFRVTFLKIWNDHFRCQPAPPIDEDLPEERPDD
Outline: (§1)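 CHO cells stably expressing human A1 receptor (about 5 pmol/mg protein), grown 48–72 h in Ham's F12 with FBS and G-418. Cells were washed in HBSS for 6 min at 37 °C, then incubated 6 min at 37 °C in HBSS with adenosine deaminase (0.5 U/ml), 20 µM rolipram, 1 µM forskolin and 0.03 nM CPA, plus compound at 0.01–10 µM. Stopped with 50 mM HCl; cAMP read by acetylation radioimmunoassay. Quadruplicates; averaged over six experiments.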

[2] = target: T1, Adenosine receptor A1 (Homo sapiens); assay: Activity at human recombinant adenosine A1 receptor expressed in CHO cells assessed as inhibition of forskolin-stimulated cAMP accumulation in the presence of CPA at 10 uM; assay type: functional, cell-based; design: scale not given: the % may be the effect or the level left; outline: as §1
[3] = target: Adenosine A2 receptor (Homo sapiens) (UniProt P29275+P29274); assay: Displacement of [3H]ZM 241385 from human adenosine A2 receptor expressed in CHO cells at 10 uM; assay type: cell-based
Outline: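 Competition for [3H]ZM 241385 at CHO hA2A membranes (100 µg protein), 60 min at 4 °C, Tris-HCl with MgCl2, pH 7.4. Nonspecific binding defined with 1 µM ZM241385. Compound tested at 10 µM; percent displacement reported, n = 3.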

[4] = target: T1, Adenosine receptor A1 (Homo sapiens); assay: Activity at human recombinant adenosine A1 receptor expressed in CHO cells assessed as inhibition of forskolin-stimulated cAMP accumulation in presence of CPA at 0.1 uM relative to control; assay type: functional, cell-based; design: scale not given: the % may be the effect or the level left; outline: as §1
[5] = target: T1, Adenosine receptor A1 (Homo sapiens); assay: Displacement of [3H]DPCPX from human adenosine A1 receptor expressed in CHO cells at 10 uM; assay type: cell-based
Outline: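 Competition for 1 nM [3H]DPCPX at CHO hA1 membranes (100 µg protein), 150 min at 25 °C, Tris-HCl pH 7.4. Nonspecific binding defined with 1 µM DPCPX. Compound tested at 10 µM; percent displacement reported, n = 3.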

[6] = target: T1, Adenosine receptor A1 (Homo sapiens); assay: Activity at human recombinant adenosine A1 receptor expressed in CHO cells assessed as inhibition of forskolin-stimulated cAMP accumulation in presence of CPA at 0.01 uM relative to control; assay type: functional, cell-based; design: scale not given: the % may be the effect or the level left; outline: as §1
[7] = target: T2, Adenosine receptor A3 (Homo sapiens) (UniProt P0DMS8); assay: Displacement of [3H]MRE-3008F20 from human adenosine A3 receptor expressed in CHO cells at 10 uM; assay type: cell-based
T2 sequence (whole entry): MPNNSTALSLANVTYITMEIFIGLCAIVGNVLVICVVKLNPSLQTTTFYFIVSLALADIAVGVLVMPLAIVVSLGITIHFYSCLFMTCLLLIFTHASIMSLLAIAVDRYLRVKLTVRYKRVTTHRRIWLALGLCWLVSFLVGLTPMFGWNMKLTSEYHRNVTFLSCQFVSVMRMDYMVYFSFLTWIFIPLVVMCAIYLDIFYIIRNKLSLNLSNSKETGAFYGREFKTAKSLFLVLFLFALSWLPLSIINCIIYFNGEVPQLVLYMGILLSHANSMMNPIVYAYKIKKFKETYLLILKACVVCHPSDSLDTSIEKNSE
Outline: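 Competition for [3H]MRE-3008F20 at CHO hA3 membranes (100 µg protein), 150 min at 4 °C, Tris-HCl with MgCl2 and 1 mM EDTA, pH 7.4. Compound tested at 10 µM; percent displacement reported, n = 3.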

[8] = target: T1, Adenosine receptor A1 (Homo sapiens); assay: Activity at human recombinant adenosine A1 receptor expressed in CHO cells assessed as inhibition of forskolin-stimulated cAMP accumulation in presence of CPA at 10 uM relative to control; assay type: functional, cell-based; design: scale not given: the % may be the effect or the level left; outline: as §1
[9] = target: T1, Adenosine receptor A1 (Homo sapiens); assay: Activity at human recombinant adenosine A1 receptor expressed in CHO cells assessed as inhibition of forskolin-stimulated cAMP accumulation in the presence of CPA relative to control; assay type: functional, cell-based; design: scale not given: the % may be the effect or the level left; outline: as §1

Structure (SMILES) | Activity [1] [%] | Activity [2] | inhibition [3] [%] | Activity [4] [%] | inhibition [5] [%] | Activity [6] [%] | inhibition [7] [%] | Activity [8] [%] | Activity [9] [%]
Nc1sc2cnccc2c1C(=O)c1ccccc1 | 90 | – | 0 | 89 | 0 | 91 | 0 | 100 | –
Nc1sc2cnccc2c1C(=O)c1ccc(Br)cc1 | 84 | – | 0 | 89 | 0 | 97 | 0 | 104 | –
Cc1sc(N)c(C(=O)c2cccc(C(F)(F)F)c2)c1C | 81 | – | 0 | 93 | 0 | 97 | – | 52 | 48
Nc1sc2cnccc2c1C(=O)c1ccccc1Cl | 97 | – | 0 | 98 | 0 | 103 | 0 | 111 | –
Nc1sc2cnccc2c1C(=O)c1cccs1 | 107 | – | 0 | 104 | 35 | 111 | 0 | 98 | –

Results, then the compound that gave them:

Activity [1] [%] | Activity [2] | inhibition [3] [%] | Activity [4] [%] | inhibition [5] [%] | Activity [6] [%] | inhibition [7] [%] | Activity [8] [%] | Activity [9] [%] | Structure (SMILES)
82 | 37% | 0 | 95 | 0 | 101 | 0 | 63 | – | Nc1sc2cnccc2c1C(=O)c1cccc(C(F)(F)F)c1
90 | – | 0 | 97 | 0 | 95 | 0 | 94 | – | COc1ccc(C(=O)c2c(N)sc3cnccc23)cc1
107 | Active | 0 | 112 | 0 | 113 | 0 | 66 | – | Nc1sc2cnccc2c1C(=O)c1cccc2ccccc12
107 | – | 0 | 107 | 45 | 102 | 0 | 121 | – | Cc1ccc(C(=O)c2c(N)sc3cnccc23)cc1
96 | – | 0 | 102 | 50 | 104 | 0 | 114 | – | Nc1sc2cnccc2c1C(=O)c1ccc(Cl)cc1
103 | – | 0 | 108 | 0 | 113 | 0 | 105 | – | Nc1sc2cnccc2c1C(=O)c1ccc(Cl)c(Cl)c1
